TRPC6 act – activates the mouse TRPC6 cation channel. Q61143. HEK293-TRPC6 membrane potential dye fluorescence; stronger effect = higher value. B-score at 10 µM. hit rate 0.13% among 310,000. AID 2550;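 active means B-score of the integrated fluorescence ratio above library mean plus 3 SD, and starting fluorescence ratio within library mean plus 5 SD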;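 further: higher score means more depolarization so channel activation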
TRPC4 inh – inhibitors of mouse TRPC4 channel; AID 2247; B-score at 10 µM; HEK293 TRPC4beta/mu-opioid, DAMGO-evoked Fluo4 calcium flux; stronger effect = lower value; hit rate 0.39% among 300,000;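 active means B-score over 3 SD under the library average, no early fluorescence shift, positive overall ratio signal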
Target sequence (Q9QUQ5 whole entry, looked up): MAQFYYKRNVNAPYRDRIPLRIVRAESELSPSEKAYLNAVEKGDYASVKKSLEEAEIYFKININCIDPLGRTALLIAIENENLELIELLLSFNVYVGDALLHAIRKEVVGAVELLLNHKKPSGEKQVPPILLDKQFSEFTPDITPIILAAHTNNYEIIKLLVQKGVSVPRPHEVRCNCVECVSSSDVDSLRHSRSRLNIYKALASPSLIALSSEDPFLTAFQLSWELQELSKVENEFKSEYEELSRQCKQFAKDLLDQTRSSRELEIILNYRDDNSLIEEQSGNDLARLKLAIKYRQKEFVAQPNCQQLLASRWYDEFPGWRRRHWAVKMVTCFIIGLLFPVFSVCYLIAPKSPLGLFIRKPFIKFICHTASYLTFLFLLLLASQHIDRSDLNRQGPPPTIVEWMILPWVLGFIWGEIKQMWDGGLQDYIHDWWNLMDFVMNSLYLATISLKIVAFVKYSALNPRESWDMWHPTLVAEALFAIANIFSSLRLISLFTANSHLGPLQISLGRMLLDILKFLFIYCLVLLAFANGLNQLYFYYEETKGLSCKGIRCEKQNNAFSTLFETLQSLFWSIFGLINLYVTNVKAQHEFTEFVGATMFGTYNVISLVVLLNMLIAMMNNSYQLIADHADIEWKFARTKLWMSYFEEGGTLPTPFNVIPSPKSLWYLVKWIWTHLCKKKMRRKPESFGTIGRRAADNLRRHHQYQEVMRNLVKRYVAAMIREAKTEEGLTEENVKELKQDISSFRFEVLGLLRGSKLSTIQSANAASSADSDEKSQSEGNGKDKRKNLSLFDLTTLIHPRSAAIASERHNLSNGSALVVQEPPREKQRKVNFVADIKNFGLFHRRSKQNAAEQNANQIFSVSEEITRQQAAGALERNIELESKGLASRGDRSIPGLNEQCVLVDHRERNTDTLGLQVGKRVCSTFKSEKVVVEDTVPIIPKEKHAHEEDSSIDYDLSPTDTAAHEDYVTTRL
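Assay system: TRPC4beta/mu-opioid receptor HEK293 cell line; compound dosing: single concentration per test compound; detection: Fluo4 Ca2+ flux fluorescence; evaluation: per-well B score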
TRPC6 inhibitor – inhibitors of mouse TRPC6 channel. HEK293-TRPC6, membrane potential dye, ACh-evoked depolarization; stronger effect = lower value. hit rate 1.1% among 310,000. Q61143. B-score at 10 µM;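 active means B-score under library mean minus 3 SD, initial fluorescence not abnormally high, positive integrated signal ratio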;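 further: B-score derived from integrated fluorescence ratio over the kinetic read; more negative B-score means stronger inhibition of depolarization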
TRPC4 potent – TRPC4 (mouse) allosteric potentiation; AID 2227; HEK293 TRPC4beta/mu-opioid, DAMGO EC20, Fluo-4 Ca2+ flux; stronger effect = higher value; Q9QUQ5; B-score at 10 µM; hit rate 0.42% among 310,000;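 active means B-score of calcium response area above 5 SD of library B-scores, with initial fluorescence ratio within 5 SD of library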;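 further: B-score of integrated fluorescence ratio over time as area under calcium response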
TRPC4 agonist – activators of mouse TRPC4 channel | Q9QUQ5 | HEK293 TRPC4beta/mu-opioid, Fluo4 calcium fluorescence; stronger effect = higher value | B-score at 10 µM | hit rate 0.49% among 310,000;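 active means B-score above 5 SD of library B-scores, and initial fluorescence ratio not above library mean plus 5 SD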;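 further: positive B-score marks a calcium rise read as TRPC4 activation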
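Test system: HEK293 cells stably co-expressing mouse TRPC4beta and mu-opioid receptor | Schedule: Fluo4 dye loading 45 min at room temperature, 110 s recording | Measured by: Kinetic Fluo4 calcium fluorescence, 5 s baseline at 1 Hz | Evaluation: B score of integrated ratio | Controls: Buffer (low) and maximal DAMGO (high)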
TRPC4 spec 2 – second selectivity test of TRPC6 inhibitors: effect on mouse TRPC4. shares compounds with TRPC6 inhibitor. HEK293 TRPC4/MOR, membrane potential dye fluorescence; channel activated by saturating DAMGO dose. inhibition, % at 10 µM. hit rate 42% among 920;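 active means compounds whose fluorescence signal differed from control wells by over 3 SD, either direction, in both duplicate plates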
TRPC4 spec – tests whether TRPC6 inhibitors also affect mouse TRPC4; activity change, negative = inhibition, % at 10 µM; HEK293 TRPC4/mu-opioid, membrane potential fluorescence; shares compounds with TRPC6 inhibitor; hit rate 61% among 920;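 active means rise or fall in signal beyond 3 SD of buffer-only wells in both replicate plates, either sign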;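 further: integrated kinetic ratio of fluorescence range over baseline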
HEK293 MPD ctr 2-1 – second counter-screen for TRPC6 inhibitors: parental HEK293 cells; shares compounds with TRPC6 inhibitor; parental HEK293 membrane potential dye fluorescence; maximal acetylcholine challenge after compound addition; signal change vs control, % at 10 µM; hit rate 31% among 920; AID 2779;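 active means membrane potential signal moving either way by over 3 SD of the maximum-effect control, in both duplicate plates, meaning non-specific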
HEK293 MPD ctr-1 – checks TRPC6 inhibitor effects in parental HEK293 cells; AID 2780; shares compounds with TRPC6 inhibitor; parental HEK293 membrane potential dye fluorescence; membrane potential signal change, % at 10 µM; hit rate 60% among 920;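 active means membrane potential signal shifting up or down by more than 3 SD of buffer-only wells, on both duplicate plates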
HEK293 MPD ctr-2 – checks TRPC6 modulator effects in parental HEK293 cells; shares compounds with TRPC6 inhibitor; AID 488924; membrane potential dye fluorescence; hit rate 51% among 2,400; membrane potential signal change, % at 10 µM;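 active means membrane potential signal moves up or down beyond 5 SD from buffer-only wells, on both duplicate plates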
HEK293 MPD ctr 2-2 – second counter-screen for TRPC6 modulators: effect in parental HEK293 cells | shares compounds with TRPC6 inhibitor | hit rate 14% among 2,400 | membrane potential dye fluorescence; after compound, maximal acetylcholine stimulation | inhibition, % at 10 µM;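 active means membrane potential signal drops by more than 5 SD from the mean control signal, in both duplicate plates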;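 further: plate controls were acetylcholine ECmax control wells for no effect and buffer only wells for full effect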
TRPC4 ctr mod – mouse TRPC4 off-target activity of TRPC6 modulators; percent change from control (negative = decrease, positive = increase), % at 10 µM; shares compounds with TRPC6 inhibitor; hit rate 69% among 2,400; HEK293 TRPC4/mu-opioid, membrane potential fluorescence;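 active means membrane potential signal moved up or down beyond 5 SD of buffer control wells, in both duplicate plates, actives on both sides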;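 further: plate controls were assay buffer wells for no effect and DAMGO maximal-effect wells for full effect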
TRPC4 ctr inh 2 – second selectivity test of TRPC6 modulators against mouse TRPC4; HEK293 TRPC4/mu-opioid, membrane potential dye fluorescence; stimulated with maximal-effect DAMGO; hit rate 55% among 2,400; inhibition, % at 10 µM; shares compounds with TRPC6 inhibitor;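 active means drop in membrane potential signal beyond 5 SD of the control wells in both duplicate plates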;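 further: TRPC4 counter screen for TRPC6 hits run under conditions tuned for TRPC6 not TRPC4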
TRPC6 inh conf – mouse TRPC6 inhibitor confirmation; shares compounds with TRPC6 inhibitor; HEK293-TRPC6, membrane potential dye, ACh-evoked depolarization; inhibition, % at 10 µM; hit rate 43% among 3,300;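 active means fluorescence ratio falls more than 5 SD below the full-stimulation control mean, in both duplicate runs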;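 further: integrated fluorescence ratio of peak minus minimum over baseline after agonist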
TRPC6 act conf – mouse TRPC6 activator confirmation; shares compounds with TRPC6 inhibitor; HEK293-TRPC6 membrane potential dye fluorescence, FDSS; activation, % at 10 µM; hit rate 11% among 2,800; AID 488961;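 active means ratio signal rise beyond 5 SD above unstimulated control wells' mean, seen in both duplicate runs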;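 further: plate controls were buffer EC0 wells for no effect and acetylcholine ECmax response for full effect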
* marks the source's active call; other numbers are inactive results. In the library only some 2.3% were active in any assay of this set; here they are far more common.

`CCOC(=O)c1sc(NC(=O)c2cc(-c3ccc(C)cc3)nc3ccccc23)c(C#N)c1C` gave TRPC6 act inactive, TRPC4 inh inactive, TRPC6 inhibitor inactive, TRPC4 potent inactive and TRPC4 agonist inactive.
Screening Cc1nc2cc(C(F)(F)F)ccc2n1C1CCN(CC(=O)N2CCOCC2)CC1 returned TRPC6 act inactive, TRPC4 inh inactive, TRPC6 inhibitor -5.2*, TRPC4 potent inactive, TRPC4 agonist inactive, HEK293 MPD ctr-2 inactive, HEK293 MPD ctr 2-2 inactive, TRPC4 ctr mod inactive, TRPC4 ctr inh 2 inactive, TRPC6 inh conf inactive and TRPC6 act conf inactive.
For CCc1c(C(C)O)oc2ccc3c(C)cc(=O)oc3c12 (stereo not given) the results were TRPC6 act inactive, TRPC4 inh inactive, TRPC6 inhibitor inactive, TRPC4 potent inactive and TRPC4 agonist inactive.
COc1cnc(-c2ccccn2)nc1N(C)C was read as TRPC6 act inactive, TRPC4 inh inactive, TRPC6 inhibitor -5.2*, TRPC4 potent inactive, TRPC4 agonist inactive, HEK293 MPD ctr-2 -76%*, HEK293 MPD ctr 2-2 inactive, TRPC4 ctr mod -16%*, TRPC4 ctr inh 2 inactive, TRPC6 inh conf inactive and TRPC6 act conf inactive.
`Cc1ccc(-c2nc3ncccn3c2NC2CCCC2)o1` gave TRPC6 act inactive, TRPC4 inh inactive, TRPC6 inhibitor inactive, TRPC4 potent inactive and TRPC4 agonist inactive.
For O=C(CCc1ccccc1)N=C1SC2CS(=O)(=O)CC2N1Cc1ccccc1 (stereo not given) the results were TRPC6 act inactive, TRPC4 inh inactive, TRPC6 inhibitor inactive, TRPC4 potent inactive and TRPC4 agonist inactive.
`CCOC(=O)[C@@H]1[C@H]2COc3ccccc3[C@H]2N2C(=O)N(c3ccc(Cl)cc3)C(=O)[C@@]12C` gave TRPC6 act inactive, TRPC4 inh inactive, TRPC6 inhibitor inactive, TRPC4 potent inactive and TRPC4 agonist inactive.
`O=C(c1ccc(F)cc1)N1CCN(c2cc(N3CCCCC3)c(F)cc2[N+](=O)[O-])CC1` gave TRPC6 act inactive, TRPC6 inhibitor -10*, TRPC4 potent inactive, TRPC4 agonist inactive, TRPC4 spec 2 inactive, TRPC4 spec inactive, HEK293 MPD ctr 2-1 inactive, HEK293 MPD ctr-1 inactive, TRPC6 inh conf inactive and TRPC6 act conf inactive.
For Oc1ccc(-c2[nH]ncc2-c2ccc(Br)cc2)c(O)c1 the results were TRPC6 act inactive, TRPC4 inh inactive, TRPC6 inhibitor -5.3*, TRPC4 potent inactive, TRPC4 agonist inactive, HEK293 MPD ctr-2 -72%*, HEK293 MPD ctr 2-2 inactive, TRPC4 ctr mod -16%*, TRPC4 ctr inh 2 68%*, TRPC6 inh conf 50%* and TRPC6 act conf inactive.
Screening COC(=O)c1c(N)n(CCCN2CCOCC2)c2nc3ccccc3nc12 returned TRPC6 act inactive, TRPC4 inh inactive, TRPC6 inhibitor -5.1*, TRPC4 potent inactive, TRPC4 agonist inactive, HEK293 MPD ctr-2 -72%*, HEK293 MPD ctr 2-2 inactive, TRPC4 ctr mod -16%*, TRPC4 ctr inh 2 inactive, TRPC6 inh conf inactive and TRPC6 act conf inactive.
For CCN(CC)c1ccc(Nc2nc(N3CCOCC3)c3ccccc3n2)cc1 the results were TRPC6 act inactive, TRPC4 inh inactive, TRPC6 inhibitor -5.2*, TRPC4 potent inactive, TRPC4 agonist inactive, HEK293 MPD ctr-2 -143%*, HEK293 MPD ctr 2-2 inactive, TRPC4 ctr mod -32%*, TRPC4 ctr inh 2 56%*, TRPC6 inh conf inactive and TRPC6 act conf inactive.
For [O-]/[N+](=C\c1ccncc1)c1ccc(Br)cc1 the results were TRPC6 act inactive, TRPC4 inh inactive, TRPC6 inhibitor inactive, TRPC4 potent inactive and TRPC4 agonist inactive.
Screening CC(C)c1ccc(S(=O)(=O)/N=C2\C=C(NS(=O)(=O)c3ccccc3)C(=O)c3ccccc32)cc1 returned TRPC6 act inactive, TRPC4 inh -13*, TRPC6 inhibitor -5.3*, TRPC4 potent inactive, TRPC4 agonist inactive, HEK293 MPD ctr-2 -170%*, HEK293 MPD ctr 2-2 64%*, TRPC4 ctr mod -30%*, TRPC4 ctr inh 2 80%*, TRPC6 inh conf 68%* and TRPC6 act conf inactive.
Cc1ccc(C(C)(C)C)c(OCCCn2ccnc2)c1 was read as TRPC6 act inactive, TRPC4 inh inactive, TRPC6 inhibitor inactive, TRPC4 potent inactive and TRPC4 agonist inactive.
For CCN(CC)CCCNC(=O)CCC(=O)Nc1ccc2nc(N3CCCCC3)cc(C)c2c1 the results were TRPC6 act inactive, TRPC4 inh inactive, TRPC6 inhibitor inactive, TRPC4 potent inactive and TRPC4 agonist inactive.
For CCOC(=O)c1cc2c(=O)n3ccccc3nc2n(Cc2ccccc2)c1=N the results were TRPC6 act inactive, TRPC4 inh inactive, TRPC6 inhibitor -7.9*, TRPC4 potent inactive, TRPC4 agonist inactive, HEK293 MPD ctr-2 -146%*, HEK293 MPD ctr 2-2 inactive, TRPC4 ctr mod -32%*, TRPC4 ctr inh 2 42%*, TRPC6 inh conf inactive and TRPC6 act conf inactive.

Screening data: PubChem BioAssay, Johns Hopkins Ion Channel Center
